A short description of series [1]: Michaelis constant (Km), determined by Ficin hydrolysis at pH 6, 25 degrees Centigrade. The format is ADME. The conditions noted are these: buffer. The method, boiled down: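 Ficin stock suspension diluted in 0.03 M NaCl-0.01 M EDTA buffer pH 6, activated ~2 h by saturation with 4-thiocresol, then diluted again in the same buffer. Ester hydrolysis followed spectrophotometrically at 25 °C, pH 6, in 3.3% acetonitrile-buffer. Initial rates taken at ≥8 substrate concentrations per ester. Km from least-squares fit of a Lineweaver-Burk plot.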

Series [2] in a line: The compound was tested and spectral absorbance change (Δε) was evaluated.
A short description of series [3]: The compound was tested and optimum wavelength (λmax) was evaluated.
Series [4] is described as follows: The compound was tested for optimum wavelength (λmax).

From ChEMBL document CHEMBL1122515, “Structure-activity relationship of the ficin hydrolysis of phenyl hippurates. Comparison with papain, actinidin, and bromelain” (J Med Chem, 1984) come the findings set out here.

Each structure is given as a SMILES string.

Regarding `NC(=O)c1ccc(OC(=O)CNC(=O)c2ccccc2)cc1`, in series [1], the “Log 1/Km” value turned out to be 4.17.
The same measure, in the same setting: then `COc1ccc(OC(=O)CNC(=O)c2ccccc2)cc1`, with 3.82.
On to `CC(=O)c1cccc(OC(=O)CNC(=O)c2ccccc2)c1`, for which the “Log 1/Km” value in series [1] is listed as 4.11. For the same compound, the Δε in series [2] was determined as 1860 M⁻¹ cm⁻¹. Besides, the λmax in series [3] was 310 nm.
Turning to `CC(C)(C)c1cccc(OC(=O)CNC(=O)c2ccccc2)c1`, the “Log 1/Km” value in series [1] came to 5.14.
Regarding `CCc1cc(C)cc(OC(=O)CNC(=O)c2ccccc2)c1`, in series [1], the “Log 1/Km” value is given as 4.79.
For the compound `N#Cc1cccc(OC(=O)CNC(=O)c2ccccc2)c1`, the “Log 1/Km” value in series [1] is on record as 4.15.
The same measure, in the same setting: then `O=C(CNC(=O)c1ccccc1)Oc1ccc(F)cc1`, with 3.53; and `CC(=O)c1ccc(OC(=O)CNC(=O)c2ccccc2)cc1`, with 4.3.
In the case of `O=C(CNC(=O)c1ccccc1)Oc1ccc(Br)cc1`, the “Log 1/Km” value in series [1] was determined as 4.13. The same compound came in with a Δε in series [2] of 1090 M⁻¹ cm⁻¹. The compound also registered a λmax in series [4] of 280 nm.
Turning to `O=C(CNC(=O)c1ccccc1)Oc1cccc(F)c1`, in series [1], the “Log 1/Km” value was 3.81.
As for `O=C(CNC(=O)c1ccccc1)Oc1cccc(C(F)(F)F)c1`, the “Log 1/Km” value in series [1] was 4.85.
Same read-out and setting: with `Nc1cccc(OC(=O)CNC(=O)c2ccccc2)c1` the figure was 3.72; with `Cc1cccc(OC(=O)CNC(=O)c2ccccc2)c1`, 4.17.
Turning to `CC(C)c1ccc(OC(=O)CNC(=O)c2ccccc2)cc1`, the “Log 1/Km” value in series [1] amounted to 4.33. The Δε in series [2] worked out at 1300 M⁻¹ cm⁻¹. The compound also returned a λmax in series [3] of 275 nm.
Regarding `O=C(CNC(=O)c1ccccc1)Oc1cccc([N+](=O)[O-])c1`, the “Log 1/Km” value in series [1] turned out to be 4.36.
For the compound `O=C(CNC(=O)c1ccccc1)Oc1cccc(Cl)c1`, the “Log 1/Km” value in series [1] was 4.43.
`O=C(CNC(=O)c1ccccc1)Oc1ccc(Cl)cc1`: the “Log 1/Km” value in series [1] came to 3.91.
On to `O=C(CNC(=O)c1ccccc1)Oc1cc(Cl)cc(Cl)c1`, for which the “Log 1/Km” value in series [1] is recorded as 4.98.
On to `N#Cc1ccc(OC(=O)CNC(=O)c2ccccc2)cc1`, for which the “Log 1/Km” value in series [1] amounted to 4.27.
With `O=C(CNC(=O)c1ccccc1)Oc1ccccc1`, the “Log 1/Km” value in series [1] turned out to be 3.9.
Turning to `O=C(CNC(=O)c1ccccc1)Oc1ccc([N+](=O)[O-])cc1`, in series [1], the “Log 1/Km” value was 4.5.
The same measure, in the same setting: with `O=C(CNC(=O)c1ccccc1)Oc1cccc(Br)c1` the figure was 4.75.
On to `Cc1ccc(OC(=O)CNC(=O)c2ccccc2)cc1`, for which the “Log 1/Km” value in series [1] is 3.82.
On to `CC(=O)Nc1cccc(OC(=O)CNC(=O)c2ccccc2)c1`, for which the “Log 1/Km” value in series [1] is reported as 3.74.
For the compound `Cc1cc(C)cc(OC(=O)CNC(=O)c2ccccc2)c1`, the “Log 1/Km” value in series [1] came out at 4.54.
In the case of `O=C(CNC(=O)c1ccccc1)Oc1cc([N+](=O)[O-])cc([N+](=O)[O-])c1`, in series [1], the “Log 1/Km” value is on record as 4.69.
For the compound `O=C(CNC(=O)c1ccccc1)Oc1cccc(I)c1`, in series [1], the “Log 1/Km” value was 4.64.
As for `NC(=O)c1cccc(OC(=O)CNC(=O)c2ccccc2)c1`, the “Log 1/Km” value in series [1] amounted to 3.99.
For `COc1cc(OC)cc(OC(=O)CNC(=O)c2ccccc2)c1`, the “Log 1/Km” value in series [1] is recorded as 4.52.
In the case of `COc1cccc(OC(=O)CNC(=O)c2ccccc2)c1`, in series [1], the “Log 1/Km” value is listed as 4.09. For the same compound, the Δε in series [2] came out at 886 M⁻¹ cm⁻¹. In addition, the λmax in series [3] was 280 nm.
